Reference: ChEMBL document CHEMBL4715780, “Biological evaluation of tetracationic compounds based on two 1,4-diazabicyclo[2.2.2]octane moieties connected by different linkers” (Bioorg Med Chem, 2016)

Columns and labels:
Staphylococcus aureus [1] = assay: Antibacterial activity against […] Staphylococcus aureus ATCC 25923 assessed as bacterial growth inhibition by CLSI protocol based serial microdilution method; format: functional
Enterococcus faecalis = assay: Antibacterial activity against Enterococcus faecalis ATCC 51299 assessed as concentration required to inhibit visible growth by CLSI protocol based serial microdilution method; format: functional
Pseudomonas aeruginosa [2] = assay: Antibacterial activity against Pseudomonas aeruginosa ATCC 9027 assessed as concentration required to inhibit visible growth by CLSI protocol based serial microdilution method; format: functional
Escherichia coli = assay: Antibacterial activity against Escherichia coli ATCC 25922 assessed as concentration required to inhibit visible growth by CLSI protocol based serial microdilution method; format: functional
Salmonella typhimurium [3] = assay: Antibacterial activity against Salmonella enterica ATCC 14028 assessed as concentration required to inhibit visible growth by CLSI protocol based serial microdilution method; format: functional, Salmonella enterica subsp. enterica serovar Typhimurium
Salmonella typhimurium [4] = assay: Antibacterial activity against Salmonella enterica ATCC 14028 assessed as bacterial growth inhibition by CLSI protocol based serial microdilution method; format: functional, Salmonella enterica subsp. enterica serovar Typhimurium
Candida albicans = assay: Antifungal activity against Candida albicans CEMTC 34 assessed as concentration required to inhibit visible growth by CLSI protocol based serial microdilution method; format: functional
In short: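 Candida albicans grown in Sabouraud dextrose broth with two-fold serial compound dilutions from water stocks; final inoculum about 5 × 10⁵ CFU/mL. Incubated at 37 °C with orbital shaking (580 rpm). MIC is the lowest concentration preventing growth, by absorbance at 595 nm. MFC is the lowest concentration with no visible growth. Duplicates in two separate experiments.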

Staphylococcus aureus [5] = assay: Antibacterial activity against methicillin-resistant Staphylococcus aureus CEMTC 675 assessed as concentration required to inhibit visible growth by CLSI protocol based serial microdilution method; format: functional
Staphylococcus aureus [6] = assay: Antibacterial activity against methicillin-resistant Staphylococcus aureus CEMTC 1733 assessed as bacterial growth inhibition by CLSI protocol based serial microdilution method; format: functional
Pseudomonas aeruginosa [7] = assay: Bactericidal activity against Pseudomonas aeruginosa ATCC 9027 assessed as colony forming unit at 10 ug/ml measured at 4 hrs by time kill assay (reference value: 1.2 x 10^7 CFU/ml); format: functional; details: dose 10 µg/ml
In short: (§1)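 Overnight Pseudomonas aeruginosa culture adjusted in Mueller–Hinton broth to about 2.5 × 10⁵ CFU/mL. Compound added at 2.5, 5 or 10 µg/mL, then incubated at 37 °C with shaking (580 rpm) for 22 h. Viable colonies counted on plates at 2, 4, 6, 8 and 22 h. Quantification limit 100 CFU/mL; triplicate.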

Pseudomonas aeruginosa [8] = assay: Bactericidal activity against Pseudomonas aeruginosa ATCC 9027 assessed as colony forming unit at 2.5 ug/ml measured at 2 hrs by time kill assay (reference value: 3.6 x 10^5 CFU/ml); format: functional; details: dose 2.5 µg/ml; in short: as §1
Pseudomonas aeruginosa [9] = assay: Bactericidal activity against Pseudomonas aeruginosa ATCC 9027 assessed as colony forming unit at 2.5 ug/ml measured at 4 hrs by time kill assay (reference value: 1.2 x 10^7 CFU/ml); format: functional; details: dose 2.5 µg/ml; in short: as §1
Pseudomonas aeruginosa [10] = assay: Bactericidal activity against Pseudomonas aeruginosa ATCC 9027 assessed as colony forming unit at 2.5 ug/ml measured at 22 hrs by time kill assay (reference value: 1.7 x 10^9 CFU/ml); format: functional; details: dose 2.5 µg/ml; in short: as §1
Pseudomonas aeruginosa [11] = assay: Bactericidal activity against Pseudomonas aeruginosa ATCC 9027 assessed as reduction in colony forming unit at 5 ug/ml measured at 4 hrs by time kill assay relative to control; format: functional; set-up: scale not given: the % may be the effect or the level left; details: dose 5 µg/ml; in short: as §1
Pseudomonas aeruginosa [12] = assay: Bactericidal activity against Pseudomonas aeruginosa ATCC 9027 assessed as reduction in colony forming unit at 5 ug/ml measured at 6 hrs by time kill assay relative to control; format: functional; set-up: scale not given: the % may be the effect or the level left; details: dose 5 µg/ml; in short: as §1
Pseudomonas aeruginosa [13] = assay: Bactericidal activity against Pseudomonas aeruginosa ATCC 9027 assessed as reduction in colony forming unit at 5 ug/ml measured at 8 hrs by time kill assay relative to control; format: functional; set-up: scale not given: the % may be the effect or the level left; details: dose 5 µg/ml; in short: as §1
Staphylococcus aureus [14] = assay: Bactericidal activity against […] Staphylococcus aureus ATCC 25923 assessed as colony forming unit at 5 ug/ml measured at 6 hrs by time kill assay (reference value: 1.2 x 10^6 CFU/ml); format: functional; details: dose 5 µg/ml
In short: (§2)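 S. aureus overnight culture was adjusted in MHB to ~8 × 10⁵ CFU/mL. Compound was added and the mixture incubated at 37 °C with shaking (580 rpm) for 22 h. Aliquots were plated for colony counts at 2, 4, 6, 8 and 22 h, with a quantification limit of 100 CFU/mL. Runs were done in triplicate.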

Staphylococcus aureus [15] = assay: Bactericidal activity against […] Staphylococcus aureus ATCC 25923 assessed as colony forming unit at 5 ug/ml measured at 8 hrs by time kill assay (reference value: 2.7 x 10^8 CFU/ml); format: functional; details: dose 5 µg/ml; in short: as §2
Staphylococcus aureus [16] = assay: Bactericidal activity against […] Staphylococcus aureus ATCC 25923 assessed as colony forming unit at 5 ug/ml measured at 22 hrs by time kill assay (reference value: 2.9 x 10^9 CFU/ml); format: functional; details: dose 5 µg/ml; in short: as §2
Staphylococcus aureus [17] = assay: Bactericidal activity against […] Staphylococcus aureus ATCC 25923 assessed as colony forming unit at 2.5 ug/ml measured at 2 hrs by time kill assay (reference value: 10^6 CFU/ml); format: functional; details: dose 2.5 µg/ml; in short: as §2
Staphylococcus aureus [18] = assay: Bactericidal activity against […] Staphylococcus aureus ATCC 25923 assessed as colony forming unit at 2.5 ug/ml measured at 6 hrs by time kill assay (reference value: 1.2 x 10^6 CFU/ml); format: functional; details: dose 2.5 µg/ml; in short: as §2
Staphylococcus aureus [19] = assay: Bactericidal activity against […] Staphylococcus aureus ATCC 25923 assessed as colony forming unit at 2.5 ug/ml measured at 8 hrs by time kill assay (reference value: 2.7 x 10^8 CFU/ml); format: functional; details: dose 2.5 µg/ml; in short: as §2
Staphylococcus aureus [20] = assay: Bactericidal activity against […] Staphylococcus aureus ATCC 25923 assessed as colony forming unit at 2.5 ug/ml measured at 22 hrs by time kill assay (reference value: 2.9 x 10^9 CFU/ml); format: functional; details: dose 2.5 µg/ml; in short: as §2
Staphylococcus aureus [21] = assay: Bactericidal activity against […] Staphylococcus aureus ATCC 25923 assessed as colony forming unit at 1.25 ug/ml measured at 4 hrs by time kill assay (reference value: 7.8 x 10^6 CFU/ml); format: functional; details: dose 1.25 µg/ml; in short: as §2
Staphylococcus aureus [22] = assay: Bactericidal activity against […] Staphylococcus aureus ATCC 25923 assessed as colony forming unit at 1.25 ug/ml measured at 6 hrs by time kill assay (reference value: 1.2 x 10^6 CFU/ml); format: functional; details: dose 1.25 µg/ml; in short: as §2
Staphylococcus aureus [23] = assay: Bactericidal activity against […] Staphylococcus aureus ATCC 25923 assessed as colony forming unit at 1.25 ug/ml measured at 8 hrs by time kill assay (reference value: 2.7 x 10^8 CFU/ml); format: functional; details: dose 1.25 µg/ml; in short: as §2
Staphylococcus aureus [24] = assay: Bactericidal activity against […] Staphylococcus aureus ATCC 25923 assessed as colony forming unit at 1.25 ug/ml measured at 22 hrs by time kill assay (reference value: 2.9 x 10^9 CFU/ml); format: functional; details: dose 1.25 µg/ml; in short: as §2
[25] = Selectivity index, ratio of CC50 for HEK293T cells assessed as reduction in cell viability measured after 24 hrs by MTT assay to MIC for Pseudomonas aeruginosa ATCC 9027 assessed as bacterial growth inhibition by CLSI protocol based serial microdilution method; format: toxicity; details: human, read-out: Selectivity Index
[26] = Cytotoxicity against MDCK cells assessed as cell death incubated for 48 hrs by MTT assay; format: cell-based, Canis lupus familiaris; details: dog

CCCCCCCCCCCC[N+]12CC[N+](CCC[N+]34CC[N+](CCCCCCCCCCCC)(CC3)CC4)(CC1)CC2
MIC (Staphylococcus aureus [1]): 0.3 µg/mL
MBC (Enterococcus faecalis): 3.1 µg/mL
MBC (Pseudomonas aeruginosa [2]): 3.1 µg/mL
MBC (Escherichia coli): 3.1 µg/mL
MBC (Salmonella typhimurium [3]): 3.1 µg/mL
MIC (Salmonella typhimurium [4]): 1.6 µg/mL
MFC (Candida albicans): 6.3 µg/mL
MBC (Staphylococcus aureus [5]): 1 µg/mL
MIC (Staphylococcus aureus [6]): 1 µg/mL
Activity (Pseudomonas aeruginosa [7]): <100 CFU/ml
Activity (Pseudomonas aeruginosa [8]): 330 CFU/ml
Activity (Pseudomonas aeruginosa [9]): <100 CFU/ml
Activity (Pseudomonas aeruginosa [10]): <100 CFU/ml
Activity (Pseudomonas aeruginosa [11]): >=99.9%
Activity (Pseudomonas aeruginosa [12]): >=99.9%
Activity (Pseudomonas aeruginosa [13]): >=99.9%
Activity (Staphylococcus aureus [14]): <100 CFU/ml
Activity (Staphylococcus aureus [15]): <100 CFU/ml
Activity (Staphylococcus aureus [16]): <100 CFU/ml
Activity (Staphylococcus aureus [17]): 330 CFU/ml
Activity (Staphylococcus aureus [18]): <100 CFU/ml
Activity (Staphylococcus aureus [19]): <100 CFU/ml
Activity (Staphylococcus aureus [20]): <100 CFU/ml
Activity (Staphylococcus aureus [21]): <100 CFU/ml
Activity (Staphylococcus aureus [22]): <100 CFU/ml
Activity (Staphylococcus aureus [23]): <100 CFU/ml
Activity (Staphylococcus aureus [24]): <100 CFU/ml
selectivity ratio at 24 h [25]: 4
CC50 at 48 h [26]: 12.8 µg/mL

CCCCCCCCCCCC[N+]12CC[N+](Cc3ccccc3C[N+]34CC[N+](CCCCCCCCCCCC)(CC3)CC4)(CC1)CC2
MIC (Staphylococcus aureus [1]): 0.6 µg/mL
MBC (Enterococcus faecalis): 1.6 µg/mL
MBC (Pseudomonas aeruginosa [2]): 3.1 µg/mL
MBC (Escherichia coli): 3.1 µg/mL
MBC (Salmonella typhimurium [3]): 3.1 µg/mL
MIC (Salmonella typhimurium [4]): 16 µg/mL
MFC (Candida albicans): 6.3 µg/mL
MBC (Staphylococcus aureus [5]): 1 µg/mL
MIC (Staphylococcus aureus [6]): 1 µg/mL
Activity (Pseudomonas aeruginosa [7]): <100 CFU/ml
Activity (Pseudomonas aeruginosa [8]): 6800 CFU/ml
Activity (Pseudomonas aeruginosa [9]): 1300 CFU/ml
Activity (Pseudomonas aeruginosa [10]): 100 CFU/ml
Activity (Pseudomonas aeruginosa [11]): >=99.9%
Activity (Pseudomonas aeruginosa [12]): >=99.9%
Activity (Pseudomonas aeruginosa [13]): >=99.9%
Activity (Staphylococcus aureus [14]): <100 CFU/ml
Activity (Staphylococcus aureus [15]): <100 CFU/ml
Activity (Staphylococcus aureus [16]): <100 CFU/ml
Activity (Staphylococcus aureus [17]): 1000 CFU/ml
Activity (Staphylococcus aureus [18]): <100 CFU/ml
Activity (Staphylococcus aureus [19]): <100 CFU/ml
Activity (Staphylococcus aureus [20]): <100 CFU/ml
Activity (Staphylococcus aureus [21]): <100 CFU/ml
Activity (Staphylococcus aureus [22]): <100 CFU/ml
Activity (Staphylococcus aureus [23]): <100 CFU/ml
Activity (Staphylococcus aureus [24]): <100 CFU/ml
selectivity ratio at 24 h [25]: 3
CC50 at 48 h [26]: 1.9 µg/mL
